Converted amounts (≈) assume the structure as drawn. The source made the active and inactive calls. The rule behind the calls is not given here.
Assays:
[1] = biological target: DNA gyrase (Staphylococcus aureus) (UniProt P0A0K8+P20831); experiment: Inhibition of Staphylococcus aureus DNA gyrase assessed as reduction in enzyme-catalyzed supercoiling of relaxed circular pBR322 DNA at 100 uM by agarose gel electrophoresis; type: protein-complex assay
Summary of the method: (§1)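 Recombinant S. aureus gyrase kit, 0.5 U enzyme, relaxed pBR322 (250 ng/μL) in 40 mM HEPES·KOH pH 7.6, 10 mM Mg acetate, 10 mM DTT, 2 mM ATP, 500 mM K glutamate, 0.5 mg/mL albumin; 37 °C, 30 min.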

[2] = Inhibition of Staphylococcus aureus topoisomerase 4 assessed as reduction in decatenation of kDNA at 100 to 500 uM by gel electrophoresis method
Summary of the method: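 Compounds were in DMSO, with water or DMSO as vehicle controls. Reactions were stopped with STEB plus chloroform:isoamyl alcohol and run on 1% agarose TAE gels stained with ethidium bromide. IC50 was taken from densitometry against reactions with and without enzyme.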

[3] = biological target: T1, Ribonuclease J 2 (Staphylococcus aureus (strain COL)) (UniProt Q5HGF6); experiment: Inhibition of Staphylococcus aureus RNAse J2
T1 sequence (whole entry): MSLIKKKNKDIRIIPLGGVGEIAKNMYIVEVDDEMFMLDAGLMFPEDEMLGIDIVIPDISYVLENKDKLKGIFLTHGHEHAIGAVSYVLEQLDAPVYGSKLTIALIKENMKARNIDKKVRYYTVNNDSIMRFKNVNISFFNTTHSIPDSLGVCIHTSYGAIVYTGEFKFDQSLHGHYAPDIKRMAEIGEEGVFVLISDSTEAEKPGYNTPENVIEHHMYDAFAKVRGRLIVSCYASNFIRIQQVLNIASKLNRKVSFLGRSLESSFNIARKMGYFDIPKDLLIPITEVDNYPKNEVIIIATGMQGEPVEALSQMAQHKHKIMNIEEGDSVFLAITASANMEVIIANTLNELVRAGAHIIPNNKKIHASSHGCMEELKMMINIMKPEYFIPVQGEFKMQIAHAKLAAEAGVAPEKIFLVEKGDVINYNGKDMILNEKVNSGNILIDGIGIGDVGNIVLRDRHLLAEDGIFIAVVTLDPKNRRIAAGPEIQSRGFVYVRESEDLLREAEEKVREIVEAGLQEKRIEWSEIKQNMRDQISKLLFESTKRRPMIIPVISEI

[4] = biological target: T2, Ribonuclease P protein component (Staphylococcus aureus (strain COL)) (UniProt Q5HCI2); experiment: Inhibition of Staphylococcus aureus RnpA
T2 sequence (whole entry): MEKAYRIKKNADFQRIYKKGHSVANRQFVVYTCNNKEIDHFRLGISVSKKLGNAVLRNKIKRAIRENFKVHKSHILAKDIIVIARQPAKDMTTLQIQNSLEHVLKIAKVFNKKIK

Acinetobacter baumannii = experiment: Antimicrobial activity against Acinetobacter baumannii 983709 incubated for 16 hrs by CLSI based method; type: functional; conditions: Acinetobacter baumannii, 983709, 16 h
Klebsiella pneumoniae = experiment: Antimicrobial activity against Klebsiella pneumoniae CKP4 incubated for 16 hrs by CLSI based method; type: functional; conditions: CKP4, 16 h
Staphylococcus aureus [5] = experiment: Antimicrobial activity against ciprofloxacin-resistant Staphylococcus aureus CRC61 incubated for 16 hrs by CLSI based method; type: functional; conditions: CRC61, 16 h
Escherichia coli [6] = experiment: Antimicrobial activity against tolC and imp(-) containing Escherichia coli incubated for 16 hrs by CLSI based method; type: functional
Escherichia coli [7] = experiment: Antimicrobial activity against Escherichia coli 8314 incubated for 16 hrs by CLSI based method; type: functional; conditions: Escherichia coli, 8314, 16 h
Staphylococcus aureus [8] = experiment: Antimicrobial activity against methicillin-resistant Staphylococcus aureus USA300 NRS384 incubated for 16 hrs by CLSI based method; type: functional; conditions: USA300 NRS384, 16 h
DNA gyrase = DNA gyrase (Staphylococcus aureus, UniProt P0A0K8+P20831); experiment: Inhibition of Staphylococcus aureus DNA gyrase assessed as reduction in enzyme-catalyzed supercoiling of relaxed circular pBR322 DNA by agarose gel electrophoresis; type: protein-complex assay; summary of the method: as §1
Chain of DNA gyrase (P0A0K8 whole entry): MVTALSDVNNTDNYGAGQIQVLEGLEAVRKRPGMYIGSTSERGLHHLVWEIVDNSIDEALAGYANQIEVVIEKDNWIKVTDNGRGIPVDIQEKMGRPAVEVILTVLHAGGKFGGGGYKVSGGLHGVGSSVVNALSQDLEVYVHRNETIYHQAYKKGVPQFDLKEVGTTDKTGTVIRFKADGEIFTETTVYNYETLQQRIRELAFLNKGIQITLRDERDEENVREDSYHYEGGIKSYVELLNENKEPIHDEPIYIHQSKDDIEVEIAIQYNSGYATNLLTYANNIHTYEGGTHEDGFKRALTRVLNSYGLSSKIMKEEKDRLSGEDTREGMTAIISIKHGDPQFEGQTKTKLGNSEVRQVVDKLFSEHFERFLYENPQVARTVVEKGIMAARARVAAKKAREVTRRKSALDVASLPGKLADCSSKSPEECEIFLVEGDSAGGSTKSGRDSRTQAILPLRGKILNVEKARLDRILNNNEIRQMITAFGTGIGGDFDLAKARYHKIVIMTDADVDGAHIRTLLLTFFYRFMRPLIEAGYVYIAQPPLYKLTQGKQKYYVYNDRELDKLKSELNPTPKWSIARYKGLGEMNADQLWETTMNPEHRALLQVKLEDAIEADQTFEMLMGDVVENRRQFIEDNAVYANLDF
Chain of DNA gyrase (P20831 whole entry): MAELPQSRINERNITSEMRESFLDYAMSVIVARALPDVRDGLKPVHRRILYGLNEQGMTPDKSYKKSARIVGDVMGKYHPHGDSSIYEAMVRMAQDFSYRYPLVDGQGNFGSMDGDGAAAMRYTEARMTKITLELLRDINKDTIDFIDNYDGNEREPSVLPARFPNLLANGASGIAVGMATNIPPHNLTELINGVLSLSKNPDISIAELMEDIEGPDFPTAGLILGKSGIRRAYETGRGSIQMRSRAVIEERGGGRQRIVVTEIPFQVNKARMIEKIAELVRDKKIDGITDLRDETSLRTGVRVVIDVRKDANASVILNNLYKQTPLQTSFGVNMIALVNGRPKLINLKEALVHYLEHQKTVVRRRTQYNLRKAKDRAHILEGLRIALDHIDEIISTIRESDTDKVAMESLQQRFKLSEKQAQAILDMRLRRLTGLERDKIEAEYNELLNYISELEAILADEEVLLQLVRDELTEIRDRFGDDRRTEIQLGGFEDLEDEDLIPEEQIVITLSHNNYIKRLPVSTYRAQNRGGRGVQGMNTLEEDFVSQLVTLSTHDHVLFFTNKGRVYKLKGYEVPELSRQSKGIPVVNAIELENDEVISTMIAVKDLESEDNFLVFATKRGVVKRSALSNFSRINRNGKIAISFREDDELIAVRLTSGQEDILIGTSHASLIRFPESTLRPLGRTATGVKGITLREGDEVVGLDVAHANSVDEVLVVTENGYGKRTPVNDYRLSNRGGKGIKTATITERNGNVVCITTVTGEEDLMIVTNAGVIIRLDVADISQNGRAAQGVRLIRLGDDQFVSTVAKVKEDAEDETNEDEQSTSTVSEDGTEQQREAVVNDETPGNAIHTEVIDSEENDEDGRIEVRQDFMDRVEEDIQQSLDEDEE

Staphylococcus aureus [9] = experiment: Antimicrobial activity against vancomycin-resistant Staphylococcus aureus VRSA1 incubated for 16 hrs by CLSI based method; type: functional; conditions: VRSA1, 16 h
[10] = biological target: Voltage-gated inwardly rectifying potassium channel KCNH2 (Homo sapiens, UniProt Q12809)
Chain of Voltage-gated inwardly rectifying potassium channel KCNH2 (Q12809 whole entry): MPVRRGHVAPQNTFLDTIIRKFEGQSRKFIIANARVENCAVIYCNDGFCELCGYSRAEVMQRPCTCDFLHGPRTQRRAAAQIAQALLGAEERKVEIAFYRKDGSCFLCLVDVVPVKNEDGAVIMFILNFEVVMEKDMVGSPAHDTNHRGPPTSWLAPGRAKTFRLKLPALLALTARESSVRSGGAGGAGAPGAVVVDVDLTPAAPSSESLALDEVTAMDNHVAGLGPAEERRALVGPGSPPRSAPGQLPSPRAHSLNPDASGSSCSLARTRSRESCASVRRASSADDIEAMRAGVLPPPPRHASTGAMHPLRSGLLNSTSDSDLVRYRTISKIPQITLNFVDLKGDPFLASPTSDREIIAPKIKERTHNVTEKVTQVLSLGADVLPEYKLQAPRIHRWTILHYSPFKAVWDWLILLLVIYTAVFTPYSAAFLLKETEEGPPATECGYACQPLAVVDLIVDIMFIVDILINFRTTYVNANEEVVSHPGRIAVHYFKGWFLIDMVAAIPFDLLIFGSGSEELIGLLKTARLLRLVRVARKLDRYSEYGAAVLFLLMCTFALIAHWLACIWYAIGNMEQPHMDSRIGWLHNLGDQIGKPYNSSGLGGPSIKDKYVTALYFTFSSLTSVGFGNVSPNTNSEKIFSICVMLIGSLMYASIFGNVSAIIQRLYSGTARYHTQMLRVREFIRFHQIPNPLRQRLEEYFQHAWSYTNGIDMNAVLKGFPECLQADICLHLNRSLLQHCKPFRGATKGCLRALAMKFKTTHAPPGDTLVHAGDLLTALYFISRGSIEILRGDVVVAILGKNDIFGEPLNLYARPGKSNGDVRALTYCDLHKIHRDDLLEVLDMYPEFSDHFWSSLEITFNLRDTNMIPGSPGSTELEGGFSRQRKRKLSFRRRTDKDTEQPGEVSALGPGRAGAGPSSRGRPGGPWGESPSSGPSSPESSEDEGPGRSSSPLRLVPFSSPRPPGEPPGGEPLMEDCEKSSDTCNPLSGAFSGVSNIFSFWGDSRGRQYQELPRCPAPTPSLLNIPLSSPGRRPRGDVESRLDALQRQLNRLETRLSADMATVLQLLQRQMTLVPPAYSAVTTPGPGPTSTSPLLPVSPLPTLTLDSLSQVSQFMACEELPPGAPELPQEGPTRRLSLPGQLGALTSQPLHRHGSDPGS

Staphylococcus aureus [11] = experiment: Antimicrobial activity against methicillin-resistant Staphylococcus aureus USA300-0114 incubated for 16 hrs by CLSI based method; type: functional; conditions: USA300-0114, 16 h
Enterococcus faecium = experiment: Antimicrobial activity against Enterococcus faecium 824-05 incubated for 16 hrs by CLSI based method; type: functional; conditions: 824-05, 16 h
Staphylococcus aureus [12] = experiment: Antimicrobial activity against vancomycin intermediate-resistant Staphylococcus aureus Mu50 incubated for 16 hrs by CLSI based method; type: functional; conditions: Mu50, 16 h
Staphylococcus aureus [13] = experiment: Antimicrobial activity against Staphylococcus aureus U1 incubated for 16 hrs by CLSI based method; type: functional; conditions: U1, 16 h
[14] = test system: Mycobacterium tuberculosis; experiment: Antimicrobial activity against Mycobacterium tuberculosis mc2 6020 incubated for 16 hrs by alamar blue assay; type: functional; conditions: mc2 6020, 16 h
Staphylococcus aureus [15] = experiment: Antimicrobial activity against Staphylococcus aureus UAMS1 incubated for 16 hrs by CLSI based method; type: functional; conditions: UAMS1, 16 h

Chain of DNA gyrase (Staphylococcus aureus) (P0A0K8 2-644 limits assumed): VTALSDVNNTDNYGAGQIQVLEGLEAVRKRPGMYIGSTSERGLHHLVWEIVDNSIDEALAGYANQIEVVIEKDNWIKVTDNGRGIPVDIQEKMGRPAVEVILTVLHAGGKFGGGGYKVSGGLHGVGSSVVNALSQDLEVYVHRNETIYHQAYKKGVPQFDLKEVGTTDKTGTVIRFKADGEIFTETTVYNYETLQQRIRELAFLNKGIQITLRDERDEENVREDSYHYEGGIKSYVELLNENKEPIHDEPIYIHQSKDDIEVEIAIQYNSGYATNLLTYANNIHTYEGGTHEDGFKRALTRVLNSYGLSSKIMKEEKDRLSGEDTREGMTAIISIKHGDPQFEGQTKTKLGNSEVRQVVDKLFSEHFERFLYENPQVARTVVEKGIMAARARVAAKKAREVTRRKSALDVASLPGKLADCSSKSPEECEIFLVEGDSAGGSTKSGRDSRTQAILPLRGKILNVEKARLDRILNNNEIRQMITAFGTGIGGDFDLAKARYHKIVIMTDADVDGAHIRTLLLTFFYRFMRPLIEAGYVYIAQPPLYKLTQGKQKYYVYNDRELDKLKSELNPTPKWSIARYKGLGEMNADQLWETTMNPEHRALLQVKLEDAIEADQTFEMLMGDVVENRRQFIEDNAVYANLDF
Chain of DNA gyrase (Staphylococcus aureus) (P20831 whole entry partner): as the sequence (P20831 whole entry) above

Row | SMILES | inhibition [1] | IC50 [2] | inhibition [3] | inhibition [4] | MIC (Acinetobacter baumannii) | MIC (Klebsiella pneumoniae) | MIC (Staphylococcus aureus [5]) | MIC (Escherichia coli [6]) | MIC (Escherichia coli [7]) | MIC (Staphylococcus aureus [8]) | IC50 (DNA gyrase) | MIC (Staphylococcus aureus [9]) | IC50 [10] | MIC (Staphylococcus aureus [11]) | MIC (Enterococcus faecium) | MIC (Staphylococcus aureus [12]) | MIC (Staphylococcus aureus [13]) | MIC [14] | MIC (Staphylococcus aureus [15])
1 | O=C(O)c1cn(C2CC2)c2cc(N3CCNCC3)c(F)cc2c1=O | Active |  |  |  |  |  |  |  |  |  |  |  |  |  |  |  |  |  | 
2 | CC(C)(C)c1ccc(C(O)CCCN2CCC(C(O)(c3ccccc3)c3ccccc3)CC2)cc1 (centres undefined) [TERFENADINE] |  | 206 µM | inactive | inactive |  |  |  |  |  |  |  |  |  |  |  |  |  |  | 
3 | OC(c1ccccc1)(c1ccccc1)C1CCN(Cc2ccc(-c3ccccc3)cc2)CC1 | Active | 160 µM |  |  | > 256 µg/mL | > 256 µg/mL | 4 µg/mL (≈ 9.23 µM) | 2 µg/mL (≈ 4.61 µM) | > 256 µg/mL | 4 µg/mL (≈ 9.23 µM) | 125 µM | 8 µg/mL (≈ 18.5 µM) | 0.21 µM | 8 µg/mL (≈ 18.5 µM) | 8 µg/mL (≈ 18.5 µM) | 8 µg/mL (≈ 18.5 µM) |  |  | 
4 | OC(c1ccccc1)(c1ccccc1)C1CCN(CCCOc2ccc(-c3ccccc3)cc2)CC1 | Active | 160 µM |  |  | > 128 µg/mL | > 128 µg/mL |  | 4 µg/mL (≈ 8.37 µM) | > 128 µg/mL | 2 µg/mL (≈ 4.19 µM) | 50 µM | 2 µg/mL (≈ 4.19 µM) | 0.14 µM |  |  |  | 1 µg/mL (≈ 2.09 µM) | 1 µg/mL (≈ 2.09 µM) | 1 µg/mL (≈ 2.09 µM)
5 | OC(CCCN1CCC(C(O)(c2ccccc2)c2ccccc2)CC1)c1ccc(Cl)cc1 (centres undefined) |  | > 333 µM |  |  |  |  |  |  |  |  | 133 µM |  |  |  |  |  |  |  | 64 µg/mL (≈ 142 µM)
